Lung fibro prol – antiproliferative effect on LL 47 fibroblasts – human, LL 47 cells, CellTiter-Glo luminescence, primary screen | hit rate 1.1% among 85,000 | viability, % at 10 µM | LL 47 human lung fibroblast viability, ATP luminescence; stronger effect = lower value;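 active means viability at or below 50% in the single dose screen; inactive means viability above 50%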;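 further: compound exposure lasted 72 h before the ATP readout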
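Material: human LL 47 lung fibroblast cells; quantity: 1,150 cells/well; medium: IMEM plus 15% FBS; doses: 0.1% DMSO in all compound wells; timing: overnight attachment after seeding, then 72 h compound exposure at 37 °C; detection: CellTiter-Glo luminescence; measure: % viability of median cell-only signal; controls: cell-only wells, no compound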
HCT116 bCat-KO – primary screen for growth suppressors in beta-catenin knockout HCT116 cells (colon tumor, human). AID 818, 2007. viability, % at 10 µM. HCT116 beta-catenin knockout viability, CellTiter-Glo, 60 h; stronger effect = lower value. hit rate 1.5% among 140,000;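 active means viability at or under a set limit, the compound median less 4 SD, cut at about 6% in these data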
HUVEC inhibit – inhibitors of HUVEC proliferation, primary screen, cell-based, 384-well | hit rate 1.1% among 86,000 | AID 648, 2007 | CellTiter-Glo luminescence, 72 h; stronger effect = lower value | viability, % at 10 µM (by protocol);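 active means viability at or below 30%; inactive means viability above 30%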
PTEN del growth – growth suppression of PTEN-null HCT116, primary screen, cell-based, CellTiter-Glo; HCT116 PTEN-null viability, 60 h; stronger effect = lower value; viability, % at 10 µM; hit rate 1.2% among 140,000;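 active means viability at or below a set limit, 4 SD under the median of all tested compounds, cut at about 3.7% in these data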;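 further: PTEN knockout HCT116 line with beta catenin targeted HCT116 as companion control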
H69AR growth 86K – proliferation blockers of H69AR lung cancer cells, primary screen, cell-based, human, 86K library. hit rate 6% among 85,000. H69AR lung tumor viability, ATP luminescence, 72 h; stronger effect = lower value. viability, % at 10 µM. AID 598, 2007;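 active means viability at or below 40%; inactive means viability above 40%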;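 further: multidrug resistant small cell line overexpressing MRP-1 efflux transporter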
Each line names hits and unclear results; the compound was inactive in the other large screens. This excerpt belongs to a sample that is enriched for hits.

COc1cc(OC)cc(-c2nnc(Nc3nc4c(F)cccc4s3)o2)c1	none
C=CCNC(=O)CSc1nnc(-c2cccs2)o1	H69AR growth 86K 38
COc1ccccc1NC(=O)c1ccc(-c2ccc(Br)cc2)o1	H69AR growth 86K 19
CCOc1ccc(Br)cc1S(=O)(=O)Nc1nc(CN2CCOCC2)nc2sc(C)c(C)c12	H69AR growth 86K 33.6
O=S(=O)(Nc1nc2ccccc2nc1Nc1cccc(S(=O)(=O)N2CCCCC2)c1)c1ccccc1	none (no result: Lung fibro prol, HUVEC inhibit, H69AR growth 86K)
Cc1sc(NC(=O)c2sc3nc4c(C)cccc4cc3c2N)c(C#N)c1C	HCT116 bCat-KO 3.6 (no result: Lung fibro prol, HUVEC inhibit, H69AR growth 86K)
CCOc1cc(CNCCCN2CCOCC2)cc(Br)c1OCC(=O)Nc1cccc(C(F)(F)F)c1	HCT116 bCat-KO 1.9, PTEN del growth 1.5 (no result: Lung fibro prol, HUVEC inhibit, H69AR growth 86K)
N#Cc1ccccc1Cn1c(=O)n(CCCC(=O)NCc2ccc3c(c2)OCO3)c(=O)c2ccccc21	H69AR growth 86K 40
C#CCn1c(=NC(=O)c2ccc(Br)s2)sc2cccc(OC)c21	Lung fibro prol 38, H69AR growth 86K 2.6
Cc1ccc(C)c(N2CCN(c3nc4ccccc4c(=O)n3Cc3ccccc3)CC2)c1	none
CCCCC(=O)/C=C/n1c(=S)oc2ccccc21	none (no result: Lung fibro prol, HUVEC inhibit, H69AR growth 86K)
Cc1csc(NC(=O)c2c(O)c3c(n(CC(C)C)c2=O)CCCC3)n1	H69AR growth 86K 33
COc1ccc(C(c2c[nH]c3ccccc23)c2c[nH]c3ccccc23)cc1O	H69AR growth 86K 7.2
O=c1oc2ccccc2cc1-c1nnc(NCc2ccco2)s1	H69AR growth 86K 32
CS(=O)(=O)N1CCc2cc(-c3csc(NC(=O)Cc4ccccc4)n3)ccc21	none
OCCN1CCN(Cc2cc(Br)cc(Br)c2O)CC1	none
CCOC(=O)Cn1c(=O)oc2cc(S(=O)(=O)Nc3cc(OCC)ccc3OCC)ccc21	none
CCCn1c(CC)nc([N+](=O)[O-])c1S(=O)(=O)c1ccccc1	HCT116 bCat-KO 1.4, PTEN del growth 1.2 (no result: Lung fibro prol, HUVEC inhibit, H69AR growth 86K)
Cc1cc(NC(=O)COC(=O)c2ccc(S(=O)(=O)N3CCCc4ccccc43)cc2)no1	H69AR growth 86K 23
COc1cc(/C=C/C(=O)OCC(=O)N2CCc3ccccc3C2)ccc1O	none (no result: Lung fibro prol, HUVEC inhibit, H69AR growth 86K)
Cc1ccc(C)c(C(=O)COc2ccccc2[N+](=O)[O-])c1	HCT116 bCat-KO 1.9, PTEN del growth 1.6 (no result: Lung fibro prol, HUVEC inhibit, H69AR growth 86K)
COC(=O)c1sc(N)c(C(=O)OC)c1COC(=O)CNS(=O)(=O)c1ccc(C)c(C)c1	none (no result: Lung fibro prol, HUVEC inhibit, H69AR growth 86K)
CC(C)CNC(=O)c1cc2nc3c(c(C(F)(F)F)n2n1)CCc1ccccc1-3	none
Fc1ccc(-c2cc(C(F)(F)F)nc(NCc3cccs3)n2)cc1	none (no result: Lung fibro prol, HUVEC inhibit, H69AR growth 86K)
CSc1n[nH]c(NCc2cccs2)n1	HCT116 bCat-KO 1.2
CCOC(=O)Cc1c(C)nc2cc(-c3ccc(C(C)(C)C)cc3)[nH]n2c1=O	H69AR growth 86K 37
Cc1ccc(C(NC(=O)C(C)C)c2cc([N+](=O)[O-])c3cccnc3c2O)cc1 (stereo not drawn)	none (no result: Lung fibro prol, HUVEC inhibit, H69AR growth 86K)
O=S(=O)(c1ccccc1)N(CC(O)Cn1c2ccccc2c2ccccc21)c1ccccc1 (stereo not drawn)	none (no result: Lung fibro prol, HUVEC inhibit, H69AR growth 86K)
CCOc1cccc(-c2nnc3sc(-c4ccc(C)cc4)nn23)c1	H69AR growth 86K 19 (no result: HCT116 bCat-KO, PTEN del growth)
CCOc1ccc(NC(=O)CC2C(=O)N(c3ccccc3)C(=O)N2CCc2cccs2)cc1 (stereo not drawn)	none (no result: Lung fibro prol, HUVEC inhibit, H69AR growth 86K)
Cc1ccc(-c2nn3c(C)nnc3s2)cc1NC(=O)CSc1ccc(Cl)cc1	HUVEC inhibit 28.9
O=C(c1ccccc1)c1nccc2ccccc12	none (no result: Lung fibro prol, HUVEC inhibit, H69AR growth 86K)
Cc1ccc(OCn2c(=O)sc3ccccc32)cc1	none
CCOC(=O)N1CCN(S(=O)(=O)c2ccc(F)cc2)CC1	none
CCOC(=O)CNC(=O)CSc1nc2ncc(Br)cc2[nH]1	none (no result: H69AR growth 86K)
Cn1c(=O)c2c(ncn2CC(COCc2ccc(Cl)cc2)OCc2ccc(Cl)cc2)n(C)c1=O (stereo not drawn)	H69AR growth 86K 35
O=C(COC(=O)Cc1ccc2c(c1)OCCO2)Nc1ccc(S(=O)(=O)N2CCCC2)cc1	none (no result: Lung fibro prol, HUVEC inhibit, H69AR growth 86K)
COc1ccccc1OCc1nc2c3c(-c4ccccc4)c(-c4ccccc4)oc3ncn2n1	H69AR growth 86K 25 (no result: HCT116 bCat-KO, PTEN del growth)
Cn1c[n+](C)cc1-c1ccc(/C(N)=N/O)cc1	none (no result: Lung fibro prol, HUVEC inhibit, H69AR growth 86K)
CCCOc1ccc(NC(=O)C(=O)NCCCn2ccnc2)cc1	none (no result: Lung fibro prol, HUVEC inhibit, H69AR growth 86K)
CCOC(=O)N1CCN(S(=O)(=O)c2ccc(C(=O)Nc3nc4c(s3)CC(C)CC4)cc2)CC1 (stereo not drawn)	Lung fibro prol 7.7, HCT116 bCat-KO 1.5, HUVEC inhibit 17, PTEN del growth 1.2, H69AR growth 86K 7.5
Cn1c(=O)c2c(-c3ccccc3)n(C3CCCCC3)cc2n(C)c1=O	H69AR growth 86K 37
COc1ccc(-c2nnc3sc(-c4cccs4)nn23)cc1OC	none
COc1ccc(-c2nnc(Nc3nc4c(OC)cccc4s3)o2)c(OC)c1	HCT116 bCat-KO 3.7, HUVEC inhibit 20, H69AR growth 86K 33
CCCCOc1cccc(C(=O)N(Cc2cccs2)C2CCS(=O)(=O)C2)c1 (stereo not drawn)	H69AR growth 86K 37
FC(F)(F)c1nnc(-c2ccccc2)nc1Sc1ccc(Cl)cc1	none (no result: Lung fibro prol, HUVEC inhibit, H69AR growth 86K)
C(=N\N(c1ccccc1)c1ccccc1)/c1ccc(N2CCOCC2)s1	none (no result: Lung fibro prol, HUVEC inhibit, H69AR growth 86K)
CC(=O)Nc1ccc(NC(=O)Cn2cnc3c(cnn3C(C)(C)C)c2=O)cc1	none
CCOC(=O)CSc1ncnc2c(C(=O)OCC)c3n(c12)CCC3	none (no result: Lung fibro prol, HUVEC inhibit, H69AR growth 86K)
COc1ccc2c(c1)c(C(=O)N/N=C/c1ccc(O)c(O)c1)c(C)n2C	none (no result: Lung fibro prol, HUVEC inhibit, H69AR growth 86K)
[N-]=[N+]=NC1C[C@H](n2ccc(=O)[nH]c2=O)O[C@@H]1CO (stereo partly drawn)	HCT116 bCat-KO 1.1, PTEN del growth 1.0 (no result: Lung fibro prol, HUVEC inhibit, H69AR growth 86K)
